Experimental data gathered from unrelated publications.
Spike glycoprotein: Spike glycoprotein (Severe acute respiratory syndrome coronavirus 2, UniProt P0DTC2)

SMILES	target	assay	conditions	quantity	value
Cc1nn(C)cc1-c1nc2c(N3CCN(Cc4ccc(Cl)cc4)CC3)c(Cl)cnc2[nH]1	Tyrosine-protein kinase ABL1, non-phosphorylated (ABL1, Homo sapiens, UniProt P00519, H396P)	binding, competition with immobilised ligand	1 µM	remaining binding	100%
C#Cc1n[nH]c2c(-c3cn(C(C)c4ccccn4)c(=O)[nH]c3=O)cc(F)cc12 (stereo not shown)	Receptor tyrosine-protein kinase erbB-2 (ERBB2, Homo sapiens, UniProt P04626)	enzyme activity, inhibitor	1 µM	inhibition	-4.5%
C=C1C[C@@]23CC[C@H]4[C@@](C)(CCC[C@@]4(C)C(=O)O[C@@H]4O[C@H](CO)[C@@H](O)[C@H](O)[C@H]4O)[C@@H]2CC[C@]1(O[C@@H]1O[C@H](CO)[C@@H](O)[C@H](O)[C@H]1O)C3	Spike glycoprotein	binding, BLI		koff	0.122 s⁻¹
CC[C@H](C)[C@@H]1NC(=O)[C@H](Cc2ccc(O)cc2)NC(=O)[C@H](C(C)C)NC(=O)[C@H]([C@@H](C)CC)NC(=O)[C@H](CO)NC(=O)[C@H](Cc2ccc(O)cc2)NC(=O)CSC[C@@H](C(N)=O)NC(=O)CNC(=O)[C@H](CCCNC(=N)N)NC(=O)CNC(=O)[C@H](C(C)C)NC(=O)[C@H](Cc2ccccc2)NC(=O)[C@H](CCCNC(=N)N)NC(=O)[C@H](C(C)C)NC(=O)[C@H](CCC(=O)O)NC(=O)CNC(=O)[C@H](CCCCN)NC1=O	Spike glycoprotein	binding		koff	0.0058 s⁻¹
Cn1cc(-c2cc(F)cc(N3CCn4c(cc5c4CCCC5)C3=O)c2CO)cc(Nc2ccc(N3CCN(C4COC4)CC3)cn2)c1=O	Tyrosine-protein kinase ABL1 (ABL1, Homo sapiens, UniProt P00519, E255K)	enzyme activity, inhibitor	0.1 µM	inhibition	1%
COc1ncccc1-c1cnn2ccc(N3CCN(C(=O)OC(C)C)CC3)nc12	Serine/threonine-protein kinase RIO1 (RIOK1, Homo sapiens, UniProt Q9BRS2)	binding, competition with immobilised ligand	1 µM	remaining binding	3.9%
Cn1cc(-c2cccc(N3CCc4c(sc5c4CC(C)(C)C5)C3=O)c2CO)cc(Nc2ccncn2)c1=O	Serine/threonine-protein kinase WNK2 (WNK2, Homo sapiens, UniProt Q9Y3S1)	enzyme activity, inhibitor	1 µM	inhibition	2%
O=c1cc(-c2ccccc2)oc2c(O)c(O)ccc12	Spike glycoprotein	binding, BLI		koff	0.0482 s⁻¹
CCCCCCCCCCCCCCCCCCCCCCCCCC(=O)N[C@@H](CO[C@H]1O[C@H](CO)[C@H](O)[C@H](O)[C@H]1O)[C@H](O)[C@H](O)CCCCCCCCCCCCCC	Cd1d1 (Mus musculus, UniProt P11609)	binding, SPR		kon	63000 M⁻¹ s⁻¹
C=C[C@@](C)(/C=C/c1ccc(O)cc1)CCC=C(C)C	Spike glycoprotein	binding		kon	1190 M⁻¹ s⁻¹
CC[C@H](C)[C@@H]1NC(=O)[C@H](C)NC(=O)[C@H](CCCCN)NC(=O)[C@H](Cc2c[nH]c3ccccc23)NC(=O)[C@H](CC(C)C)NC(=O)[C@H](CC(C)C)NC(=O)[C@H](C(C)C)NC(=O)[C@H](CC(=O)O)NC(=O)[C@H](Cc2ccccc2)NC(=O)[C@H](Cc2ccc(O)cc2)NC(=O)[C@@H](Cc2ccc(O)cc2)NC(=O)CSC[C@@H](C(N)=O)NC(=O)[C@H](CO)NC1=O	Spike glycoprotein	binding		koff	0.065 s⁻¹
Nc1ncc(-c2nc(N3CCOCC3)nc(N3CCOCC3)n2)c(C(F)F)n1	Tyrosine-protein kinase ABL1, non-phosphorylated (ABL1, Homo sapiens, UniProt P00519)	binding, competition with immobilised ligand	10 µM	remaining binding	70%
O=c1c(O)c(-c2ccc(O)cc2)oc2cc(O)cc(O)c12	Spike glycoprotein	binding, BLI		koff	0.053 s⁻¹
